Laboratory results published in ChEMBL document CHEMBL1137722, “Synthesis and pharmacological evaluation of a novel series of 5-(substituted)aryl-3-(3-coumarinyl)-1-phenyl-2-pyrazolines as novel anti-inflammatory and analgesic agents” (Eur J Med Chem, 2009).

What was measured:
Rattus norvegicus [1] = assay: Antipyretic activity in yeast-induced pyrexia albino rat model assessed as temperature index measured by sum of mean rectal temperature changes from 0 to 5 hrs at 200 mg/kg, po administered 30 mins after 18 hrs of yeast challenge (Rvb=39.4 degreeC); assay type: functional
Mus musculus [2] = assay: Acute toxicity in albino mouse assessed as mortality up to 2000 mg/kg, po after 24 hrs; assay type: organism-based; set-up: dose 2000 mg/kg, route oral; settings: in vivo
Procedure, shortened: (§1)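 Albino mice of either sex (20–25 g), 12 groups of six, fasted 24 h with water available. Given oral doses rising through 10, 20, 100, 200, 1000 and 2000 mg/kg. Watched continuously for 3 h for behavioural, neurological and autonomic signs, then every 30 min for the next 3 h, then up to 24 h or until death. Guideline: OECD.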

Rattus norvegicus [3] = assay: Antiinflammatory activity in albino rat chronic arthritis model assessed as inhibition of Freund's adjuvant-induced paw edema at 200 mg/kg, po administered on day 16 to 19 post Freund's adjuvant challenge measured on day 19 relative to control; assay type: functional
Procedure, shortened: (§2)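 Male albino rats (150–230 g) received 0.1 ml heat-killed M. tuberculosis (Freund's complete adjuvant) into the left hind footpad on day 1. Rats with developed arthritis on day 15 were split into groups of six. Dosing was oral, days 16–19, with 1 ml 0.5% sodium CMC as control. Paw volume, body weight and secondary lesions were recorded daily. % inhibition was calculated from day 15, n=6.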

Rattus norvegicus [4] = assay: Antiinflammatory activity in albino rat acute inflammatory model assessed as inhibition of carrageenan-induced paw edema at 200 mg/kg, po dosed 1 hr before carrageenan challenge measured after 4 hrs relative to control; assay type: functional
Procedure, shortened: (§3)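 Male albino rats (170–220 g), fasted at least 12 h with water available, groups of six. Oral dosing with 0.5% sodium CMC vehicle control. One hour later, 0.05 ml of 1% carrageenan was injected subplantar into the left hind paw. Paw volume was measured by digital plethysmometer at 0, 2 and 4 h. % inhibition = [1 − treated/control edema volume] × 100, n=6.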

Rattus norvegicus [5] = assay: Gastrointestinal toxicity in starved albino rat stress model assessed as ulcer index at 200 mg/kg, po after 7 hrs; assay type: organism-based; set-up: dose 200 mg/kg, route oral; settings: in vivo
Procedure, shortened: (§4)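 Albino rats of either sex, 170–250 g, six per group, starved 48 h with water ad libitum. Dosed orally as a suspension in 0.5% sodium CMC, test compounds at 200 mg/kg b.w. Killed 7 h later. Stomach opened along the greater curvature and everted. Ulcer index from lesion counts in five size classes, ranging from pinpoint to >4 mm diameter.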

Rattus norvegicus [6] = assay: Antipyretic activity in yeast-induced pyrexia albino rat model assessed as mean rectal temperature at 200 mg/kg, po administered 30 mins after 18 hrs of yeast challenge measured after 2 hrs postdosing (Rvb=39.2 degC); assay type: functional
Rattus norvegicus [7] = assay: Antiinflammatory activity in albino rat acute inflammatory model assessed as inhibition of carrageenan-induced paw edema at 200 mg/kg, po dosed 1 hr before carrageenan challenge measured after 2 hrs relative to control; assay type: functional; procedure, shortened: as §3
Mus musculus [8] = assay: Analgesic activity in albino mouse assessed as protection against glacial acetic acid-induced writhing response at 200 mg/kg, po pretreated 0.5 hrs before glacial acetic acid challenge measured for 15 mins; assay type: functional
Procedure, shortened: (§5)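 Albino mice of either sex (20–25 g). Mice were pre-screened the day before for writhing, and only responders were used. Compound was given orally as a suspension in 0.5% sodium CMC 30 min before glacial acetic acid challenge. Stretching episodes were counted for 15 min. Results are the group mean, n=6, with % protection against control.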

[9] = Acute toxicity in po dosed albino mouse assessed as maximum tolerated dose; assay type: organism-based; settings: in vivo; procedure, shortened: as §1
Rattus norvegicus [10] = assay: Antipyretic activity in yeast-induced pyrexia albino rat model assessed as mean rectal temperature at 200 mg/kg, po administered 30 mins after 18 hrs of yeast challenge measured after 5 hrs postdosing (Rvb=38.2 degC); assay type: functional
Rattus norvegicus [11] = assay: Antipyretic activity in yeast-induced pyrexia albino rat model assessed as mean rectal temperature at 200 mg/kg, po administered 30 mins after 18 hrs of yeast challenge measured after 4 hrs postdosing (Rvb=38.7 degC); assay type: functional
Rattus norvegicus [12] = assay: Antipyretic activity in yeast-induced pyrexia albino rat model assessed as mean rectal temperature at 200 mg/kg, po administered 30 mins after 18 hrs of yeast challenge measured after 3 hrs postdosing (Rvb=38.9 degC); assay type: functional
Rattus norvegicus [13] = assay: Antipyretic activity in yeast-induced pyrexia albino rat model assessed as mean rectal temperature at 200 mg/kg, po administered 30 mins after 18 hrs of yeast challenge measured after 1 hr postdosing (Rvb=39.4 degC); assay type: functional
Mus musculus [14] = assay: Acute toxicity in albino mouse assessed as behavioral response up to 2000 mg/kg, po after 24 hrs; assay type: organism-based; set-up: dose 2000 mg/kg, route oral; settings: in vivo; procedure, shortened: as §1
Rattus norvegicus [15] = assay: Antipyretic activity in yeast-induced pyrexia albino rat model assessed as temperature index measured by sum of mean rectal temperature changes from 0 to 5 hrs at 200 mg/kg, po administered 30 mins after 18 hrs of yeast challenge (Rvb=39.6 degC); assay type: functional
Rattus norvegicus [16] = assay: Antipyretic activity in yeast-induced pyrexia albino rat model assessed as temperature index measured by sum of mean rectal temperature changes from 0 to 5 hrs at 200 mg/kg, po administered 30 mins after 18 hrs of yeast challenge (Rvb=39.3 degC); assay type: functional
Rattus norvegicus [17] = assay: Antipyretic activity in yeast-induced pyrexia albino rat model assessed as temperature index measured by sum of mean rectal temperature changes from 0 to 5 hrs at 200 mg/kg, po administered 30 mins after 18 hrs of yeast challenge (Rvb=39.2 degC); assay type: functional
Rattus norvegicus [18] = assay: Antipyretic activity in yeast-induced pyrexia albino rat model assessed as mean rectal temperature at 135 mg/kg, po administered 30 mins after 18 hrs of yeast challenge measured after 3 hrs postdosing (Rvb=38.9 degC); assay type: functional
Rattus norvegicus [19] = assay: Antipyretic activity in yeast-induced pyrexia albino rat model assessed as mean rectal temperature at 135 mg/kg, po administered 30 mins after 18 hrs of yeast challenge measured after 4 hrs postdosing (Rvb=38.7 degC); assay type: functional
Rattus norvegicus [20] = assay: Antipyretic activity in yeast-induced pyrexia albino rat model assessed as temperature index measured by sum of mean rectal temperature changes from 0 to 5 hrs at 135 mg/kg, po administered 30 mins after 18 hrs of yeast challenge (Rvb=39.0 degC); assay type: functional
Rattus norvegicus [21] = assay: Antipyretic activity in yeast-induced pyrexia albino rat model assessed as mean rectal temperature at 135 mg/kg, po administered 30 mins after 18 hrs of yeast challenge measured after 5 hrs postdosing (Rvb=38.2 degC); assay type: functional
Rattus norvegicus [22] = assay: Antipyretic activity in yeast-induced pyrexia albino rat model assessed as mean rectal temperature at 135 mg/kg, po administered 30 mins after 18 hrs of yeast challenge measured after 1 hr postdosing (Rvb=39.4 degreeC); assay type: functional
Rattus norvegicus [23] = assay: Antipyretic activity in yeast-induced pyrexia albino rat model assessed as mean rectal temperature at 135 mg/kg, po administered 30 mins after 18 hrs of yeast challenge measured after 2 hrs postdosing (Rvb=39.2 degC); assay type: functional
Mus musculus [24] = assay: Analgesic activity in albino mouse assessed as protection against glacial acetic acid-induced writhing response at 30 mg/kg, po pretreated 0.5 hrs before glacial acetic acid challenge measured for 15 mins; assay type: functional; procedure, shortened: as §5
Rattus norvegicus [25] = assay: Gastrointestinal toxicity in starved po dosed albino rat stress model assessed as ulcer index after 7 hrs; assay type: organism-based; settings: in vivo; procedure, shortened: as §4
Rattus norvegicus [26] = assay: Antiinflammatory activity in albino rat acute inflammatory model assessed as inhibition of carrageenan-induced paw edema at 13.5 mg/kg, po dosed 1 hr before carrageenan challenge measured after 2 hrs relative to control; assay type: functional; procedure, shortened: as §3
Rattus norvegicus [27] = assay: Antiinflammatory activity in albino rat acute inflammatory model assessed as inhibition of carrageenan-induced paw edema at 13.5 mg/kg, po dosed 1 hr before carrageenan challenge measured after 4 hrs relative to control; assay type: functional; procedure, shortened: as §3
Rattus norvegicus [28] = assay: Antiinflammatory activity in albino rat chronic arthritis model assessed as inhibition of Freund's adjuvant-induced paw edema at 13.5 mg/kg, po administered on day 16 to 19 post Freund's adjuvant challenge measured on day 19 relative to control; assay type: functional; procedure, shortened: as §2

Structure (SMILES) | Activity (Mus musculus [2]) | inhibition in vivo at 200 mg/kg (Rattus norvegicus [4]) [%] | inhibition in vivo at 200 mg/kg (Rattus norvegicus [7]) [%] | MTD [9] [mg/kg] | Activity (Mus musculus [14]) | other results
O=c1oc2ccccc2cc1C1=NN(c2ccccc2)[C@@H](c2ccc(F)cc2)C1 | Non-toxic | 66.7 | 44.9 | 2000 |  | Activity (Rattus norvegicus [1]): -6.6 °C; inhibition in vivo at 200 mg/kg (Rattus norvegicus [3]): 40.5%; UI (Rattus norvegicus [5]): 1.66; Activity (Rattus norvegicus [6]): 38.3 °C; Activity (Mus musculus [8]): 55%; Activity (Rattus norvegicus [10]): 37.1 °C; Activity (Rattus norvegicus [11]): 37.7 °C; Activity (Rattus norvegicus [12]): 37.9 °C; Activity (Rattus norvegicus [13]): 39.2 °C
O=c1oc2ccccc2cc1C1=NN(c2ccccc2)[C@@H](c2ccc(O)cc2)C1 | Non-toxic | 34.6 | 28.8 | 2000 |  | 
Cc1ccc([C@H]2CC(c3cc4ccccc4oc3=O)=NN2c2ccccc2)cc1 | Non-toxic | 38 | 30.1 |  | Toxic | 
COc1cccc([C@H]2CC(c3cc4ccccc4oc3=O)=NN2c2ccccc2)c1 | Non-toxic | 61.5 | 38.3 | 2000 |  | inhibition in vivo at 200 mg/kg (Rattus norvegicus [3]): 20.9%; UI (Rattus norvegicus [5]): 2.12; Activity (Rattus norvegicus [6]): 38.8 °C; Activity (Mus musculus [8]): 35%; Activity (Rattus norvegicus [10]): 37.9 °C; Activity (Rattus norvegicus [11]): 38.2 °C; Activity (Rattus norvegicus [12]): 38.6 °C; Activity (Rattus norvegicus [13]): 39.4 °C; Activity (Rattus norvegicus [15]): -5.1 °C
CN(C)c1ccc([C@H]2CC(c3cc4ccccc4oc3=O)=NN2c2ccccc2)cc1 | Non-toxic | 40.1 | 28.4 |  | Toxic | 
O=c1oc2ccccc2cc1C1=NN(c2ccccc2)[C@@H](c2ccccc2)C1 | Non-toxic | 32.7 | 27.2 | 2000 |  | 
O=c1oc2ccccc2cc1C1=NN(c2ccccc2)[C@@H](/C=C/c2ccccc2)C1 | Non-toxic | 42.5 | 26.7 |  | Toxic | 
O=c1oc2ccccc2cc1C1=NN(c2ccccc2)[C@@H](c2ccc(Cl)cc2)C1 | Non-toxic | 64.7 | 39.2 | 2000 |  | inhibition in vivo at 200 mg/kg (Rattus norvegicus [3]): 39.1%; UI (Rattus norvegicus [5]): 2.33; Activity (Rattus norvegicus [6]): 38.9 °C; Activity (Rattus norvegicus [16]): -3.9 °C; Activity (Mus musculus [8]): 41%; Activity (Rattus norvegicus [10]): 38 °C; Activity (Rattus norvegicus [11]): 38.1 °C; Activity (Rattus norvegicus [12]): 38.5 °C; Activity (Rattus norvegicus [13]): 39.1 °C
COc1ccc([C@H]2CC(c3cc4ccccc4oc3=O)=NN2c2ccccc2)cc1 | Non-toxic | 36.2 | 24.8 |  | Toxic | 
O=c1oc2ccccc2cc1C1=NN(c2ccccc2)[C@@H](c2cccc([N+](=O)[O-])c2)C1 | Non-toxic | 31.2 | 26.1 |  | Toxic | 
O=c1oc2ccccc2cc1C1=NN(c2ccccc2)[C@@H](c2ccccc2[N+](=O)[O-])C1 | Non-toxic | 26.6 | 24.7 |  | Toxic | 
O=c1oc2ccccc2cc1C1=NN(c2ccccc2)[C@@H](c2ccc(Cl)cc2Cl)C1 | Non-toxic | 67.5 | 56.7 | 2000 |  | inhibition in vivo at 200 mg/kg (Rattus norvegicus [3]): 45.4%; Activity (Rattus norvegicus [17]): -5.4 °C; UI (Rattus norvegicus [5]): 2.67; Activity (Rattus norvegicus [6]): 38.6 °C; Activity (Mus musculus [8]): 59%; Activity (Rattus norvegicus [10]): 37.2 °C; Activity (Rattus norvegicus [11]): 37.8 °C; Activity (Rattus norvegicus [12]): 38.1 °C; Activity (Rattus norvegicus [13]): 38.9 °C
CC(=O)Nc1ccc(O)cc1 [ACETAMINOPHEN] |  |  |  |  |  | Activity (Rattus norvegicus [18]): 37.6 °C; Activity (Rattus norvegicus [19]): 37.3 °C; Activity (Rattus norvegicus [20]): -6.7 °C; Activity (Rattus norvegicus [21]): 37 °C; Activity (Rattus norvegicus [22]): 38.4 °C; Activity (Rattus norvegicus [23]): 38 °C
CC(=O)Oc1ccccc1C(=O)O [ASPIRIN] |  |  |  |  |  | Activity (Mus musculus [24]): 67%; UI (Rattus norvegicus [25]): 4.33
O=C(O)Cc1ccccc1Nc1c(Cl)cccc1Cl [DICLOFENAC] |  |  |  |  |  | inhibition in vivo at 13.5 mg/kg (Rattus norvegicus [26]): 63.7%; inhibition in vivo at 13.5 mg/kg (Rattus norvegicus [27]): 78.7%; inhibition in vivo at 13.5 mg/kg (Rattus norvegicus [28]): 53%
